Reference: ChEMBL document CHEMBL4819027, “Design, synthesis and biological evaluation of novel 2-(4-(1H-indazol-6-yl)-1H-pyrazol-1-yl)acetamide derivatives as potent VEGFR-2 inhibitors” (Eur J Med Chem, 2021)

Experiments:
[1] = biological target: Vascular endothelial growth factor receptor 2 (Homo sapiens, UniProt P35968); assay: Inhibition of VEGFR2 (unknown origin) incubated for 10 mins followed by kinase substrate addition and measured after 30 mins by caliper mobility shift assay
HT-29 = assay: Antiproliferative activity against human HT-29 cells assessed as cell growth inhibition after 72 hrs by MTT assay; assay type: functional, cell-based; conditions: HT-29, 72 h
Summary of the method: (§1)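 Log-phase cells were seeded at 5 × 10³ per well and attached 24 h. HT-29 and GES-1 were grown in DMEM-based medium, A549/HepG2/HGC-27 in RPMI-1640, HUVEC in ECM with ECGS; all media had 10% FBS. Cells were exposed to graded compound concentrations for 72 h at 37 °C. MTT (5 mg/mL stock) was added for 4 h, formazan dissolved in DMSO, and A490 read. IC50 was obtained by nonlinear sigmoidal regression; mean ± S.E. of three experiments.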

A549 = assay: Antiproliferative activity against human A549 cells assessed as cell growth inhibition after 72 hrs by MTT assay; assay type: functional, cell-based; conditions: A549, 72 h; summary of the method: as §1
HepG2 = assay: Antiproliferative activity against human HepG2 cells assessed as cell growth inhibition after 72 hrs by MTT assay; assay type: functional, cell-based; conditions: HepG2, 72 h; summary of the method: as §1
HGC-27 [2] = assay: Antiproliferative activity against human HGC-27 cells assessed as cell growth inhibition after 72 hrs by MTT assay; assay type: functional, cell-based; conditions: HGC-27, 72 h; summary of the method: as §1
HUVEC [3] = assay: Cytotoxicity against human HUVEC cells assessed as inhibition of cell growth incubated for 72 hrs by MTT assay; assay type: cell-based; summary of the method: as §1
GES1 = assay: Cytotoxicity against human GES-1 cells assessed as inhibition of cell growth incubated for 72 hrs by MTT assay; assay type: cell-based; conditions: GES1, 72 h; summary of the method: as §1
HGC-27 [4] = assay: Induction of apoptosis in human HGC-27 cells assessed as total apoptotic cells level at 5 uM incubated for 24 hrs by propidium iode and annexin V-FITC staining based flow cytometry; assay type: functional
HGC-27 [5] = assay: Induction of apoptosis in human HGC-27 cells assessed as viable cells level at 5 uM incubated for 24 hrs by propidium iode and annexin V-FITC staining based flow cytometry (reference value: 96.0%); assay type: functional
HGC-27 [6] = assay: Induction of apoptosis in human HGC-27 cells assessed as early apoptotic cells level at 5 uM incubated for 24 hrs by propidium iode and annexin V-FITC staining based flow cytometry (reference value: 1.48%); assay type: functional
HGC-27 [7] = assay: Induction of apoptosis in human HGC-27 cells assessed as late apoptotic cells level at 5 uM incubated for 24 hrs by propidium iode and annexin V-FITC staining based flow cytometry (reference value: 0.86%); assay type: functional
HGC-27 [8] = assay: Induction of apoptosis in human HGC-27 cells assessed as necrotic cells level at 5 uM incubated for 24 hrs by propidium iode and annexin V-FITC staining based flow cytometry (reference value: 1.64%); assay type: functional
HUVEC [9] = assay: Antiangiogenic activity against HUVEC cells assessed as reduction in VEGF-induced tube formation tube formation incubated for 12 hrs by matrigel-based assay; assay type: functional, cell-based; conditions: Homo sapiens
Summary of the method: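 HUVECs at 4 × 10⁵ cells/mL seeded on Matrigel that had been polymerized 1 h at 37 °C. Cells were stimulated with 20 ng/mL VEGF and treated with compound (1, 2.5, 5 and 10 μM) or 0.1% DMSO vehicle for 12 h at 37 °C. Tubes were imaged by inverted microscopy. Tube length, surface area and branch points were quantified as pixel area.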

Vascular endothelial growth factor receptor 2, sequence (P35968 whole entry): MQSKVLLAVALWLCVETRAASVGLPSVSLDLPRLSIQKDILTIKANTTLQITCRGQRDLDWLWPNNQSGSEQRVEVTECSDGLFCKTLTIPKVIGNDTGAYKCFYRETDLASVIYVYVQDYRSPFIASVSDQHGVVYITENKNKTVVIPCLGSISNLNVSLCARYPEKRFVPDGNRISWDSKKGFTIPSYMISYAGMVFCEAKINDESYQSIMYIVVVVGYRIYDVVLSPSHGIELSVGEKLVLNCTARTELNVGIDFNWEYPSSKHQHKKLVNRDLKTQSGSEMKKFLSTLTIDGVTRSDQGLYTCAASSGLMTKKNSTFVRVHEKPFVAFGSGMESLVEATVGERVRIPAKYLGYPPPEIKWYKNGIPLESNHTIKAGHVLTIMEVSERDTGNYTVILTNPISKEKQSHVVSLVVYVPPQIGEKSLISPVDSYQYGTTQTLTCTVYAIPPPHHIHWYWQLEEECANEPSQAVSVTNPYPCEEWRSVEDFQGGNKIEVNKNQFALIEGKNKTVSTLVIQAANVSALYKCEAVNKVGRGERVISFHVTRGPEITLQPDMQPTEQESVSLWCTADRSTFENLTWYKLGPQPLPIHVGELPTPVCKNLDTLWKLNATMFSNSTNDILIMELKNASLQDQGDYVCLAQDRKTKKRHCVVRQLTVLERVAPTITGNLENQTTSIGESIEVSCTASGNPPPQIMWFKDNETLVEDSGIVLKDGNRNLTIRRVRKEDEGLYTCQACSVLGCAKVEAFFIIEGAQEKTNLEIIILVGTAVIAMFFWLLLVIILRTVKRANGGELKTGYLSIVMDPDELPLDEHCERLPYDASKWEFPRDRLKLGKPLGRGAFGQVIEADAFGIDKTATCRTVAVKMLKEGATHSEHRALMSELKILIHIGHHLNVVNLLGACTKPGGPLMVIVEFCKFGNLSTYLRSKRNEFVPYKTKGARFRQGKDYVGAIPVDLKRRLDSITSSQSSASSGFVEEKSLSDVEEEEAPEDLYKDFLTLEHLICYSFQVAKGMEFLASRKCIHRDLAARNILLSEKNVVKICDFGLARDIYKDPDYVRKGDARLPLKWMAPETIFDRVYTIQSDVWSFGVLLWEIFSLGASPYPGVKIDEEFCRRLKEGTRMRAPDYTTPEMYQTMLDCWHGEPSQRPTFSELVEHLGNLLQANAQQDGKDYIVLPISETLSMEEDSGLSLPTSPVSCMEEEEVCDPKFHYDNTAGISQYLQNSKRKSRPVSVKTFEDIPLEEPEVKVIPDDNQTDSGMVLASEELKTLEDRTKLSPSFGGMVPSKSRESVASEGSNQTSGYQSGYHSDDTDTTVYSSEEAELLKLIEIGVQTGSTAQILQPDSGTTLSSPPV

| SMILES | IC50 [1] [µM] | IC50 (HT-29) [µM] | IC50 (A549) [µM] | IC50 (HepG2) [µM] | IC50 (HGC-27 [2]) [µM] | IC50 (HUVEC [3]) [µM] | IC50 (GES1) [µM] | Activity (HGC-27 [4]) [%] | Activity (HGC-27 [5]) [%] | Activity (HGC-27 [6]) [%] | Activity (HGC-27 [7]) [%] | Activity (HGC-27 [8]) [%] | inhibition (HUVEC [9]) |
| --- | --- | --- | --- | --- | --- | --- | --- | --- | --- | --- | --- | --- | --- |
| Cc1ccc(NC(=O)Cn2cc(-c3ccc4c(NC(=O)C5CCN(C)CC5)n[nH]c4c3)cn2)cc1C(F)(F)F | 0.011 | 1.79 | 5.28 | 15.3 | 0.16 | 53.9 | 5.31 |  |  |  |  |  |  |
| Cc1ccc(NC(=O)Cn2cc(-c3ccc4c(NC(=O)C5CC5)n[nH]c4c3)nn2)cc1C(F)(F)F |  | > 50 | > 50 | > 50 | > 50 | < 1 | > 100 |  |  |  |  |  |  |
| Nc1n[nH]c2cc(-c3cnn(CC(=O)Nc4cc(C(F)(F)F)ccc4F)c3)ccc12 | 0.022 | 7.83 | 20.5 | 13.3 | 15.5 | 23.9 | 7.64 |  |  |  |  |  |  |
| Nc1n[nH]c2cc(-c3cnn(CC(=O)Nc4ccc(Cl)c(C(F)(F)F)c4)c3)ccc12 | 0.012 | 3.57 | 12.5 | 7.71 | 7.68 | 6.84 | 12 |  |  |  |  |  |  |
| Cc1ccc(NC(=O)Cc2cccc(-c3ccc4c(NC(=O)C5CC5)n[nH]c4c3)c2)cc1C(F)(F)F |  | > 50 | 20.9 | 25.5 | 15.6 | > 50 | 48.5 |  |  |  |  |  |  |
| Cc1ccc(NC(=O)Cc2ccc(-c3ccc4c(NC(=O)C5CC5)n[nH]c4c3)s2)cc1C(F)(F)F | 0.012 | 8.09 | 0.96 | 38.1 | 3.09 | 5.62 | 13.9 |  |  |  |  |  |  |
| CS(=O)(=O)Cc1cccc(Nc2n[nH]c3cc(-c4cnn(CC(=O)Nc5ccc(Cl)c(C(F)(F)F)c5)c4)ccc23)c1 | 0.143 | 3.69 | 7.17 | 6.54 | 1.26 | 7.22 | 17.7 |  |  |  |  |  |  |
| Cc1ccc(NC(=O)Cn2cc(-c3ccc4c(NC(=O)c5cnn(C)c5)n[nH]c4c3)cn2)cc1C(F)(F)F | 0.00073 | 4.92 | 3.86 | 2.61 | 0.021 | 4.41 | 1.67 |  |  |  |  |  |  |
| CCNc1n[nH]c2cc(-c3cnn(CC(=O)Nc4ccc(C)c(C(F)(F)F)c4)c3)ccc12 | 0.038 | 8.32 | 8.48 | 15.1 | 1.19 | > 50 | 1.9 |  |  |  |  |  |  |
| O=C(Cn1cc(-c2ccc3c(Nc4cccnc4)n[nH]c3c2)cn1)Nc1ccc(Cl)c(C(F)(F)F)c1 | 0.892 | 5.21 | 7.96 | 5.63 | 3.65 | 8.04 | 12.8 |  |  |  |  |  |  |
| O=C(Cn1cc(-c2ccc3c(NC(=O)C4CC4)n[nH]c3c2)cn1)Nc1ccc(Cl)c(C(F)(F)F)c1 | 0.014 | 1.37 | 8.55 | 6.03 | 1.05 | 1.07 | 29.8 |  |  |  |  |  |  |
| O=C(Cn1cc(-c2ccc3c(NC(=O)C4CC4)n[nH]c3c2)cn1)Nc1cc(C(F)(F)F)ccc1F | 0.012 | 5.06 | 8.82 | 5.61 | 3.73 | 5.26 | 25 |  |  |  |  |  |  |
| Cc1ccc(NC(=O)Cn2cc(-c3ccc4c(N)n[nH]c4c3)cn2)cc1C(F)(F)F | 0.0027 | 1.54 | 7.09 | 4.18 | 4.98 | 5.24 | 6.96 |  |  |  |  |  |  |
| Cc1ccc(NC(=O)Cn2cc(-c3ccc4c(NCC5CC5)n[nH]c4c3)cn2)cc1C(F)(F)F | 0.06 | 11 | 9.88 | 22.3 | 1.22 | 17.9 | 12 |  |  |  |  |  |  |
| Nc1n[nH]c2cc(-c3cnn(CC(=O)Nc4cccc(C(F)(F)F)c4)c3)ccc12 | 0.0074 | 3.97 | 19.5 | 11.5 | 10.2 | 7.25 | 22.3 |  |  |  |  |  |  |
| Cc1ccc(NC(=O)Cn2cc(-c3ccc4c(NC(=O)C5CC5)n[nH]c4c3)c(C)n2)cc1C(F)(F)F | 0.027 | 7.03 | 1.65 | 20.4 | 0.65 | 4.92 | 3.09 |  |  |  |  |  |  |
| Cc1ccc(NC(=O)Cn2cc(-c3ccc4c(NC(=O)C5CCCC5)n[nH]c4c3)cn2)cc1C(F)(F)F | 0.015 | 0.19 | 1.58 | 8.34 | 0.5 | 1.49 | 0.75 |  |  |  |  |  |  |
| Cn1cc(Nc2n[nH]c3cc(-c4cnn(CC(=O)Nc5ccc(Cl)c(C(F)(F)F)c5)c4)ccc23)cn1 | 0.22 | 9.17 | 12.1 | 10.4 | 12.5 | 4.03 | 13.3 |  |  |  |  |  |  |
| Cc1ccc(NC(=O)Cn2cc(-c3ccc4c(NC(=O)C(C)C)n[nH]c4c3)cn2)cc1C(F)(F)F | 0.028 | 0.48 | 2.48 | 13.7 | 0.39 | 2.43 | > 100 |  |  |  |  |  |  |
| Cc1ccc(NC(=O)Cn2cc(-c3ccc4c(NC(=O)C5CC5)n[nH]c4c3)cn2)cc1C(F)(F)F | 0.0014 | 1.01 | 2.16 | 2.51 | 0.63 | 0.95 | 4.24 |  |  |  |  |  |  |
| Cn1cc2ccc(Nc3n[nH]c4cc(-c5cnn(CC(=O)Nc6ccc(Cl)c(C(F)(F)F)c6)c5)ccc34)cc2n1 | 0.249 | 6.11 | 4.72 | 4.32 | 5.03 | 6.4 | 10 |  |  |  |  |  |  |
| CNS(=O)(=O)c1cc(Nc2n[nH]c3cc(-c4cnn(CC(=O)Nc5ccc(Cl)c(C(F)(F)F)c5)c4)ccc23)ccc1C | 0.407 | 3.27 | 1.37 | 3.83 | 0.39 | 1.45 | 3.37 |  |  |  |  |  |  |
| Cc1ccc(NC(=O)Cn2nc(C)c(-c3ccc4c(NC(=O)C5CC5)n[nH]c4c3)c2C)cc1C(F)(F)F | 0.307 | 14.7 | 1.81 | 27.4 | 2.79 | 6.62 | 11.9 |  |  |  |  |  |  |
| CNC(=O)c1cc(Oc2ccc(NC(=O)Nc3ccc(Cl)c(C(F)(F)F)c3)cc2)ccn1 [SORAFENIB] |  | 5.57 | 5.13 | 6.18 | 5.22 | 8.33 | 9.59 | 25.41 | 50.6 | 6.91 | 18.5 | 24 | Dose-Dependent Effect |
| Cc1ccc(NC(=O)Cn2cc(-c3ccc4c(NC(=O)c5cccnc5)n[nH]c4c3)cn2)cc1C(F)(F)F | 0.0023 | 7.78 | 5.34 | 9.08 | 1.17 | 1.75 | 8.46 |  |  |  |  |  |  |
| Cc1ccc(NC(=O)Cc2ccc(-c3ccc4c(NC(=O)C5CC5)n[nH]c4c3)cc2)cc1C(F)(F)F |  | 44.7 | 45.1 | > 50 | 33.7 | > 100 | > 100 |  |  |  |  |  |  |
